This is an account of results in ChEMBL document CHEMBL1921718, “Structure-activity relationships in toll-like receptor 2-agonists leading to simplified monoacyl lipopeptides” (J Med Chem, 2011).

The target in data set [1] is Toll-like receptor 2 (Homo sapiens, UniProt O60603). Description: Agonist activity at human TLR2 expressed in HEK293 cells assessed as NF-kappaB induction measured soluble alkaline phosphatase after 12 hrs by spectrophotometric analysis. The format is functional, cell-based. The essentials: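 HEK-Blue cells (HEK293 stably transfected with human TLR2 and NF-κB-driven secreted alkaline phosphatase) kept in selection medium with zeocin and normocin; seeded ~10^5 cells/mL, grown to confluency, then stimulated 12 h with serially diluted compounds. Supernatant sAP read spectrophotometrically at 620 nm using an alkaline phosphatase-specific chromogen in the detection medium.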
Toll-like receptor 2, sequence (O60603 whole entry): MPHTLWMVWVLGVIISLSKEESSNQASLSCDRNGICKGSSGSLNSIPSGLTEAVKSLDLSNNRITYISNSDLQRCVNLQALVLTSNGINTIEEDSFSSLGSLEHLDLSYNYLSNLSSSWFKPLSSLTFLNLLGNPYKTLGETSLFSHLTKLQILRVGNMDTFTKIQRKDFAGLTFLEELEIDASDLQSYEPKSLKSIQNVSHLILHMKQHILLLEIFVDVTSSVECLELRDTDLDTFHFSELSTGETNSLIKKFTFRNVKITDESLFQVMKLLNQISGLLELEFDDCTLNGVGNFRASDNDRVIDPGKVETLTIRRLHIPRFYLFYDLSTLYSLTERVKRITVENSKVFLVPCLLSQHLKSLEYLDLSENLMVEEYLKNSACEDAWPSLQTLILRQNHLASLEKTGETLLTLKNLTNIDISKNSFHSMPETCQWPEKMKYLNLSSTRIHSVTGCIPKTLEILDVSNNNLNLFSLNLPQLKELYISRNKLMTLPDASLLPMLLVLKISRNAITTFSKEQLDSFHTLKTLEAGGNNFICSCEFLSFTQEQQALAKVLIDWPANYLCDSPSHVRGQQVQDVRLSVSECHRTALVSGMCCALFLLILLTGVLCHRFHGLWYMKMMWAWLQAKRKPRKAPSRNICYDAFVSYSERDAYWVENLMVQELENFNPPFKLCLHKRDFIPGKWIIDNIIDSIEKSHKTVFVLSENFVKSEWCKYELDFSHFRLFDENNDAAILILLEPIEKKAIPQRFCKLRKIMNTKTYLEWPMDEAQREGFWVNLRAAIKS

Data set [2] can be described thus: Aqueous solubility of the compound. The format is physicochemical. As to conditions: buffer.
Data set [3] can be described thus: Upregulation of CD11b expression in human […] by flow cytometric analysis. The format is functional, cell-based. The essentials:
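Fresh heparinized or anticoagulated human whole blood from healthy adults, incubated with graded compound dilutions 1 h at 37 °C, with saline negative controls. Kept on ice 15 min, then stained with anti-CD11b on ice 30 min so only surface CD11b was labelled. Red cells lysed and leukocytes fixed in one step; PE single-colour flow cytometry on 20,000 gated events.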

The nature of data set [4]: Upregulation of p38 MAPK expression in […] […] by flow cytometric analysis. It counts as functional, cell-based. As to conditions: Homo sapiens. An outline of the steps: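 Heparinized fresh human whole blood exposed to graded compound concentrations in saline for 15 min at 37 °C. Red cells lysed and leukocytes fixed in one step, then permeabilized in ice-cold methanol 30 min. Stained with PE anti-phospho-p38MAPK (pT180/pY182, α/β/γ/δ isoforms). Single-colour PE flow cytometry on 20,000 gated events.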
On the technique in general: Flow cytometry measures light scatter and fluorescence of single cells or particles in a stream.

Active and inactive are the calls of the source. The rule behind the calls is not given here.

For `CC/C=C\C/C=C\C/C=C\CCCCCCCC(=O)OC[C@H](CSC[C@H](N)C(=O)NCC(=O)OC(C)C)OC(=O)CCCCCCC/C=C\C/C=C\C/C=C\CC`, the 50% effective concentration (EC50) in data set [1] came to 0.87 nM.

As to `CCCCCCCCCCCCCCCC(=O)O[C@H](COC(=O)CNCCCOCCOCCOCC)CSC[C@H](N)C(=O)N[C@@H](CO)C(=O)O`, the solubility entry in data set [2] is “soluble”. The EC50 in data set [1] was 2.11 nM.

As for `CCCCCCCCCCCCCCCC(=O)O[C@H](COC(=O)CNCCCNCCCCNCCCN)CSC[C@H](N)C(=O)N[C@@H](CO)C(=O)O`, in data set [2], the solubility result is reported as “soluble”. For the same molecule, the EC50 in data set [1] turned out to be 3.23 nM.

In the case of `CCCCCCCCCCCCCCCC(=O)OCC(CSC[C@H](N)C(=O)N[C@@H](CO)C(=O)O)OC(=O)CCCCCCCCCCCCCCC` (mixture of isomers), the result in data set [3] and in data set [4] was Active.

In the case of `CCCCCCCCCCCCCCCC(=O)OC[C@H](CSC[C@H](NC(=O)CC[C@H](N)C(=O)O)C(=O)NCC(=O)OC(C)C)OC(=O)CCCCCCCCCCCCCCC`, the EC50 in data set [1] is above 1000 nM.

Take `CCCCCCCCCCCC(=O)OC[C@H](CSC[C@H](N)C(=O)N[C@@H](CO)C(=O)O)OC(=O)CCCCCCCCCCC`: the EC50 in data set [1] amounted to 6.48 nM.

For the molecule `CCCCCCCCCCCCCC(=O)OC[C@H](CSC[C@H](N)C(=O)N[C@@H](CO)C(=O)O)OC(=O)CCCCCCCCCCCCC`, the EC50 in data set [1] was determined as 0.56 nM.

`CCCCCCCCCCCCCCCC(=O)OCCSC[C@H](N)C(=O)N[C@@H](CO)C(=O)OC`: the result in data set [3] and in data set [4] was Active. The concentration giving a half-maximal response (EC50) in data set [1] stood at 4.44 nM.

As to `CCCCCCCCCCCCCCCC(=O)OC[C@H](CSC(C)(C)[C@H](N)C(=O)N[C@@H](CO)C(=O)O)OC(=O)CCCCCCCCCCCCCCC`, in data set [1], the EC50 is above 1000 nM.

For `CCCCCCCCCCCCCCCC(=O)OCCCSC[C@H](N)C(=O)N[C@@H](CO)C(=O)OC`, the EC50 in data set [1] was above 1000 nM.

As to `CCCCC/C=C\C/C=C\CCCCCCCC(=O)OC[C@H](CSC[C@H](N)C(=O)NCC(=O)OC(C)C)OC(=O)CCCCCCC/C=C\C/C=C\CCCCC`, the EC50 in data set [1] came out at 1 nM.

With `CCCCCCCCCCCCCCCCOC(=O)CSC[C@H](N)C(=O)N[C@@H](CO)C(=O)OC`, the EC50 in data set [1] is above 1000 nM.

On to `CCCCCCCCCCCCCCCCOC(=O)CCSC[C@H](N)C(=O)N[C@@H](CO)C(=O)OC`, for which the EC50 in data set [1] is above 1000 nM.

Turning to `CCCCCCCCCCCCCCCC(=O)OC[C@H](C[Se]C[C@H](N)C(=O)N[C@@H](CO)C(=O)OC)OC(=O)CCCCCCCCCCCCCCC`, in data set [1], the concentration for a half-maximal effect (EC50) is 0.26 nM.

In the case of `CCCCCCCCCCCCCCCC(=O)OC[C@H](CSCCC(=O)N[C@@H](CO)C(=O)OC)OC(=O)CCCCCCCCCCCCCCC`, the concentration giving a half-maximal response (EC50) in data set [1] is above 1000 nM.

Take `CCCCCCCCCCCCCCCC(=O)OC[C@@H](O)CSC[C@H](N)C(=O)N[C@@H](CO)C(=O)O`: the EC50 in data set [1] was 1.95 nM.

For `CCCCCCCCCCCCCCCC(=O)OC[C@H](CSC(C)(C)[C@@H](N)C(=O)N[C@@H](CO)C(=O)OC)OC(=O)CCCCCCCCCCCCCCC`, in data set [1], the EC50 was above 1000 nM.

As for `CCCCCCCCCCCCCCCCCC(=O)OC[C@H](CSC[C@H](N)C(=O)N[C@@H](CO)C(=O)O)OC(=O)CCCCCCCCCCCCCCCCC`, the EC50 in data set [1] amounted to 1.47 nM.

On to `CCCCCCCCCCCCCCCC(=O)OC[C@H](CSCC[C@H](N)C(=O)N[C@@H](CO)C(=O)O)OC(=O)CCCCCCCCCCCCCCC`, for which the EC50 in data set [1] was above 1000 nM.

Consider `CCCCCCCCCCCCCCCC(=O)O[C@H](COC(=O)CNCCCOCCOCCOCCCN)CSC[C@H](N)C(=O)N[C@@H](CO)C(=O)O`, for which the solubility result in data set [2] was “soluble”. Besides, in data set [1], the 50% effective concentration (EC50) is 1.55 nM.

Turning to `CCOCCOCCOCCCNCC(=O)OC[C@H](CSC[C@H](N)C(=O)N[C@@H](CO)C(=O)O)OC(=O)CNCCCOCCOCCOCC`, the EC50 in data set [1] is above 1000 nM.

Regarding `CCCCCCCCCCCCCCCC(=O)OC[C@H](CSC[C@H](N)C(=O)NCC(=O)OC(C)C)OC(=O)CCCCCCCCCCCCCCC`, the concentration giving a half-maximal response (EC50) in data set [1] amounted to 0.45 nM.

As to `CCCCCCCCCCCCCCCC(=O)O[C@H](CO)CSC[C@H](N)C(=O)N[C@@H](CO)C(=O)O`, the EC50 in data set [1] turned out to be 1.86 nM.

Broadly, the EC50 is the concentration at which the effect is half-maximal.
